Reference: article PMC10466730 (Cancer cell, 2023)
pIC50, pKd: −log10 of the molar value. Read-outs that look alike come from different tables or passages of the source.

Legend:
MOLM-13 cells [1] = assay: Viability assay in MOLM-13 cells; type: cell-based, human; conditions: MOLM-13, 72 h; for pIC50: Homo sapiens
Summary of the method: (§1)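 Human AML cell lines were plated at 10,000 cells per well with increasing test compound up to 100 μM for 72 h at 37 °C, 5% CO₂. CellTiter-Glo was added 1:1 for 15 min at room temperature and luminescence was read; MTT was used as an alternative read-out. Percent viability was fitted by non-linear regression to give IC50. Three independent experiments, triplicates.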

panel of AML cell lines = assay: Viability assay in a panel of AML cell lines; type: cell-based, human; conditions: AML cell lines with various oncogenic mutations, 72 h
Summary of the method: as §1

[2] = system: MLL-AF9 leukemic bone marrow Crbn^I391V cells; assay: Viability assay in MLL-AF9 leukemic bone marrow Crbn^I391V cells; type: cell-based; conditions: Mus musculus, MLL-AF9, 72 h, read-out: IC50 (proliferation)
[3] = system: normal bone marrow Crbn^I391V cells; assay: Viability assay in normal bone marrow Crbn^I391V cells; type: cell-based; conditions: Mus musculus, 72 h, read-out: IC50 (proliferation)
AML PDX cells = assay: Viability assay in AML PDX cells; type: cell-based, human; conditions: read-out: IC50 (viability); two AML PDX samples, 2 days, Figure 5D
Summary of the method: (§2)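 AML PDX cells or normal human bone marrow cells were plated at 10,000 cells per well with increasing test compound concentrations and cultured for 2 days at 37 °C, 5% CO₂. Viability was read by CellTiter-Glo luminescence or MTT absorbance, normalized to percent viability, and fitted by non-linear regression.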

[4] = system: healthy bone marrow cells; assay: Viability assay in healthy bone marrow cells; type: cell-based; conditions: Homo sapiens, Bone marrow cell, 48 h, read-out: IC50 (viability)
Summary of the method: as §2

CK1α-GFP fusion protein = CK1α-GFP fusion protein (Homo sapiens, UniProt P48729+Q96SW2); assay: Flow cytometry degradation assay, HEK293T CK1α-GFP; type: cell-based; conditions: 5 h
[5] = molecular target: IKZF2(zinc finger 2)-GFP fusion protein (Homo sapiens, UniProt Q96SW2+Q9UKS7); assay: Flow cytometry degradation assay, HEK293T IKZF2; type: cell-based; conditions: HEK293T IKZF2(zinc finger 2)-GFP, 24 h
IKZF1(zinc finger 2)-GFP = IKZF1(zinc finger 2)-GFP (Homo sapiens, UniProt Q13422); assay: Flow cytometry degradation assay, HEK293T IKZF1; type: cell-based; conditions: HEK293T IKZF1(zinc finger 2)-GFP
GSPT1-GFP = GSPT1-GFP (Homo sapiens, UniProt P15170+Q96SW2); assay: Flow cytometry degradation assay, HEK293T GSPT1-GFP; type: cell-based
CRBN = CRBN (Homo sapiens, UniProt Q96SW2); assay: HTR-FRET Cereblon binding assay
Sequence of CRBN (Q96SW2 whole entry): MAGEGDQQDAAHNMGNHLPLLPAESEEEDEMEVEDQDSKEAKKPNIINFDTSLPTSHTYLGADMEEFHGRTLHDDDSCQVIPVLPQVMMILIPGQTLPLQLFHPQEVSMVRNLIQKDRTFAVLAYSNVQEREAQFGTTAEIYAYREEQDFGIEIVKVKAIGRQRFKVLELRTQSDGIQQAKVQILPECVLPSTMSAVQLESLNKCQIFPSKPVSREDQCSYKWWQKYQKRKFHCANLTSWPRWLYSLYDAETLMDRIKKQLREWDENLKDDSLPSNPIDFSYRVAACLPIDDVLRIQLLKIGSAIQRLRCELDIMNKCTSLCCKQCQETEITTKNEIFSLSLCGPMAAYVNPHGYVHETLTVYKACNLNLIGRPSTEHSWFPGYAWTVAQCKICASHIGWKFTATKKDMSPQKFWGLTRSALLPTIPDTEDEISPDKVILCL

[6] = molecular target: His-CULT and streptactin-CK1α (Homo sapiens, UniProt P48729+Q96SW2); assay: AlphaScreen ternary complex between CRBN and CK1α; type: binding; conditions: compared with lenalidomide
Sequence of His-CULT and streptactin-CK1α (Q96SW2 318-426 limits assumed): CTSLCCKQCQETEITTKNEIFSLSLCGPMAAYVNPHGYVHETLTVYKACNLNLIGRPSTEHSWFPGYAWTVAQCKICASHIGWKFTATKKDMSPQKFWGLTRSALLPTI
Sequence of His-CULT and streptactin-CK1α (P48729 whole entry): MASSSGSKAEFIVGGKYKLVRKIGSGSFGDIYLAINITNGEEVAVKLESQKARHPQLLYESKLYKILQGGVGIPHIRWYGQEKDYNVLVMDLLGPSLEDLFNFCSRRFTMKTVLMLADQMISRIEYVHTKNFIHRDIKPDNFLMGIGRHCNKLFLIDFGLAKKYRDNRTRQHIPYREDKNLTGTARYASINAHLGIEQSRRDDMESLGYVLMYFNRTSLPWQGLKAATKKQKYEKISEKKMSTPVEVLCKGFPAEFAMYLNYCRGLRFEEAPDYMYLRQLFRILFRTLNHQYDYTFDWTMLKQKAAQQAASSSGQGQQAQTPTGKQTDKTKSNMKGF
Summary of the method: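 CK1α–CRBN ternary complex by AlphaScreen in 1× AlphaScreen buffer (3× stock: 150 mM HEPES pH 7.4, 450 mM NaCl, 0.3% BSA, 0.03% Tween 20). Streptactin-CK1α (600 nM solution) and CULT (500 nM solution) were mixed with a 2-fold serial dilution of test compound in 3% DMSO/buffer, in triplicate, for 1 h at 25 °C. Streptactin acceptor and nickel chelate donor beads were then added for 1 h at 25 °C in the dark before reading.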

IKZF2 = IKZF2 (Homo sapiens, UniProt Q96SW2+Q9UKS7); assay: Western blot of IKZF2 in MOLM-13 cells; type: cell-based; conditions: MOLM-13, 24 h
Sequence of IKZF2 (Q9UKS7 whole entry): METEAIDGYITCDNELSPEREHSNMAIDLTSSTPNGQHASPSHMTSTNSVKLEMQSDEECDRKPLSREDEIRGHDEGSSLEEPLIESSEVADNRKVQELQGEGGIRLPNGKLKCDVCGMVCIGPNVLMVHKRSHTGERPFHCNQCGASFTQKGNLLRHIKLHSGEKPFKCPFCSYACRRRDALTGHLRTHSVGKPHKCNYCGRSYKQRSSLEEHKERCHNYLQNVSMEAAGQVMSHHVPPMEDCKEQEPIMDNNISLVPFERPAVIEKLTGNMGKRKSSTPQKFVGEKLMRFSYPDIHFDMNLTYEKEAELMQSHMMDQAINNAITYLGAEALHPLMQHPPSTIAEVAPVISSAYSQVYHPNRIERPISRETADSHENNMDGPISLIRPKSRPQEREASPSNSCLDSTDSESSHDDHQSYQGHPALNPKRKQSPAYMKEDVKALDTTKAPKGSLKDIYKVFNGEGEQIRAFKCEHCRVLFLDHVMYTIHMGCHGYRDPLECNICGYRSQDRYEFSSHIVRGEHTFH
Sequence of IKZF2 (Q96SW2 whole entry): as the sequence (Q96SW2 whole entry) above
Sequence of IKZF2 (Q16531 whole entry partner): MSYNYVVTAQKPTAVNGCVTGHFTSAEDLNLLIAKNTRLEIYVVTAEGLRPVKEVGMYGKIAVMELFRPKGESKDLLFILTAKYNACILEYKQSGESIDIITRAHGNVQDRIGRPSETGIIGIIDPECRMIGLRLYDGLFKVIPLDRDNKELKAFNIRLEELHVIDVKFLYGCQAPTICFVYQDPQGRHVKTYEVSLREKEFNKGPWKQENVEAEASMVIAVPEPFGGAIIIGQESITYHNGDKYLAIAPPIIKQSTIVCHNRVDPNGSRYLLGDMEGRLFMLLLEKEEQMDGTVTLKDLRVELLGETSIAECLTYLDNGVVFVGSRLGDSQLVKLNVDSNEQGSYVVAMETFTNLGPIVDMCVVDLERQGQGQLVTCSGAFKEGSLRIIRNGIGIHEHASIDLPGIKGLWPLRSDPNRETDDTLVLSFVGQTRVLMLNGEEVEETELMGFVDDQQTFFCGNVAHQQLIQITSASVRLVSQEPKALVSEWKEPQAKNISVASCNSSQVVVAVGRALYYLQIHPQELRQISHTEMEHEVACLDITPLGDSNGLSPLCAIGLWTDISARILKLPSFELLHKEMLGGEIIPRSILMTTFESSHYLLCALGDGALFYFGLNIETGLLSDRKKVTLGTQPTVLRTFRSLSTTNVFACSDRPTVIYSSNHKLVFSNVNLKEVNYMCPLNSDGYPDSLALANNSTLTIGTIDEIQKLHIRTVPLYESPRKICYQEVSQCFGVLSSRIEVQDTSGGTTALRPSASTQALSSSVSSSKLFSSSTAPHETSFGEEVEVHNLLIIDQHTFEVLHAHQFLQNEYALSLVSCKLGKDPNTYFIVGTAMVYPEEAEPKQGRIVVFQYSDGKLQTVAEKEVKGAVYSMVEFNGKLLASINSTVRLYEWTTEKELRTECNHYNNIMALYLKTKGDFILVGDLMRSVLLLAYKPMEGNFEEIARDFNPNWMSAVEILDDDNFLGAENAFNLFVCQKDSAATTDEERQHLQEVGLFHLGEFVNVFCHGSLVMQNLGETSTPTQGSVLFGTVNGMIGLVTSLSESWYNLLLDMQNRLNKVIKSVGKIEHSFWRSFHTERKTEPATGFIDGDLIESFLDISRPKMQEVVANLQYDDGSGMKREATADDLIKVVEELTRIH
Summary of the method: (§3)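 MOLM-13 cells (1 × 10⁶) were treated 24 h with test compound diluted from DMSO stocks. Cells were pelleted, washed with PBS, lysed in Laemmli buffer by vortexing for 10 min, and boiled at 95 °C for 5 min. Lysates were resolved on 4–15% gradient SDS-PAGE, transferred to PVDF and immunoblotted with target-specific antibodies.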

CK1α = CK1α (Homo sapiens, UniProt P48729+Q96SW2); assay: Western blot of CK1α in MOLM-13 cells; type: cell-based; conditions: for CK1α degradation (Western blot): MOLM-13
Sequence of CK1α (P48729 whole entry): as the sequence (P48729 whole entry) above
Sequence of CK1α (Q96SW2 whole entry): as the sequence (Q96SW2 whole entry) above
Sequence of CK1α (Q16531 whole entry partner): as the sequence (Q16531 whole entry partner) above
Summary of the method: as §3

IKZF1 = IKZF1 (Homo sapiens, UniProt Q13422); assay: Western blot of IKZF1 in MOLM-13 cells; type: cell-based; conditions: MOLM-13, 24 h
Summary of the method: as §3

IKZF3 = IKZF3 (Homo sapiens, UniProt Q9UKT9); assay: Western blot of IKZF3 in MOLM-13 cells; type: cell-based; conditions: MOLM-13, 24 h
Summary of the method: as §3

IKZF4 = IKZF4 (Homo sapiens, UniProt Q9H2S9); assay: Western blot of IKZF4 in MOLM-13 cells; type: cell-based; conditions: MOLM-13, 24 h
Summary of the method: as §3

GSPT1 = GSPT1 (Homo sapiens, UniProt P15170+Q96SW2); assay: Western blot of endogenous GSPT1; type: cell-based; conditions: degradation at micromolar concentrations, Figure S2D
MOLM-13 cells [7] = assay: Quantitative global proteomics in MOLM-13 cells; type: cell-based, human; conditions: 50 nM, 2 h
MOLM-13 cells [8] = assay: Flow cytometry for apoptosis and differentiation in MOLM-13 cells; type: cell-based, human; conditions: MOLM-13, 10 nM and 100 nM, 2 days
Summary of the method: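 MOLM-13 cells were treated 48 h. For differentiation, cells were stained 20 min in the dark in 2% FBS RPMI for CD13-FITC/CD33-APC or CD14-FITC/CD11b-APC. Mean ± SEM of three experiments; Student's t test.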

MLL-AF9 Crbn^I391V cells [9] = assay: Flow cytometry for apoptosis and differentiation in MLL-AF9 Crbn^I391V cells; type: cell-based, mouse; conditions: 10 nM, 24 h post treatment, dependent on humanized CRBN
[10] = system: MLL-AF9 Crbn^I391V leukemic cells; assay: Colony assay of MLL-AF9 Crbn^I391V leukemic cells; type: cell-based, mouse; conditions: 10 nM, M3434 methylcellulose
Summary of the method: (§4)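 Murine cells were plated on MethoCult M3434 methylcellulose with test compound: 500 sorted LSK cells from Crbn^I391V mice, or 1000 bone marrow cells from MLL-AF9 Crbn^I391V leukemic mice. Colonies were counted after 5 days and normalized. Cells came from n=3 mice. Mean ± SEM of biological replicates from two experiments.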

[11] = system: LSK cells from Crbn^I391V mice; assay: Colony assay of Crbn^I391V LSK cells; type: cell-based, mouse; conditions: 10 nM, M3434 methylcellulose
Summary of the method: as §4

[12] = system: primary AML patient samples; assay: Colony assay of primary AML patient samples; type: cell-based, human; conditions: 10 nM, n = 8, compared to healthy adult bone marrow or cord blood cells
Summary of the method: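 Primary AML patient cells, normal bone marrow or cord blood CD34+ HSPCs were plated at 5000 cells on methylcellulose with test compound. Colonies were counted after 7 days and normalized to control. Mean ± SEM of samples from more than three experiments.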

[13] = system: MOLM-13 and MOLM-14 cells; assay: Combination viability assay with other AML drugs; type: cell-based, human; conditions: 72 h
Summary of the method: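 MOLM-13 cells were co-treated with test compound plus midostaurin or cytarabine for 72 h. Viability was read by CellTiter-Glo luminescence. A representative of three independent experiments is shown, mean ± SEM of triplicates.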

Pharmacokinetics in mice = type: in vivo, mouse; conditions: plasma, ip
Summary of the method: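 Single intraperitoneal doses in DMSO: one test compound at 5 or 50 mg/kg in male CD1 mice, another at 223 mg/kg in female Crbn^I391V mice. Plasma was collected at set times and compound levels were measured by HPLC.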

MLL-AF9 Crbn^I391V cells [14] = assay: Pharmacodynamics in BL6 mice transplanted with MLL-AF9 Crbn^I391V cells; type: in vivo, mouse
MLL-AF9 Crbn^I391V cells [15] = assay: Efficacy in BL6 mice transplanted with MLL-AF9 Crbn^I391V cells; type: in vivo
MOLM-13 cells [16] = assay: Efficacy in NSG mice transplanted with MOLM-13 cells; type: in vivo; conditions: for survival: vs DMSO
AML PDX#2 = assay: Efficacy in NSG mice transplanted with AML PDX; type: in vivo, mouse
Solubility in DMSO = type: physicochemical
[17] = Toxicity in the hematopoietic system of Crbn^I391V mice; type: in vivo, mouse; conditions: four rounds of 223 mg/kg, weekly
Summary of the method: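 Female Crbn^I391V mice aged 8–12 weeks received DMSO or 223 mg/kg test compound once weekly for four rounds. They were sacrificed 4 weeks later. Blood was analysed on a hematology analyser, and stem/progenitor compartments were assessed by flow cytometry.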

MLL-AF9 Crbn^I391V cells [18] = assay: Efficacy in Crbn^I391V mice transplanted with MLL-AF9 Crbn^I391V cells; type: in vivo, mouse; conditions: 223 mg/kg weekly, non-irradiated Crbn^I391V mice
[19] = read-out: IC50 (cell viability)

Compound: COc1ccc2cc(C(=O)Nc3ccc4c(c3)CN(C3CCC(=O)NC3=O)C4=O)ccc2c1 (stereo not shown) [DEG-35, N-(2-(2,6-dioxopiperidin-3-yl)-1-oxoisoindolin-5-yl)-6-methoxy-2-naphthamide]
- pIC50 (MOLM-13 cells [1]; [19]): 8.30
- pIC50 (MOLM-13 cells [1]; read-out: IC50 (viability)): 8.24
- cellular growth inhibition (MOLM-13 cells [1]; unlike lenalidomide, Figure 1E): inhibited cellular growth
- IC50 values (growth) (panel of AML cell lines): single digit nM to low μM
- pIC50 [2]: 8.04
- pIC50 [3]: 7.00
- pIC50 (AML PDX cells): 8.28
- pIC50 [4]: 7.80
- DCmax CK1α (CK1α-GFP fusion protein): 84%
- DCmax IKZF2 [5]: 92%
- DCmax IKZF1-GFP (IKZF1(zinc finger 2)-GFP): 12%
- DCmax GSPT1-GFP (GSPT1-GFP): 24%
- pKd (CRBN): 6.33
- ternary complex between CRBN and CK1α [6]: significantly stronger ternary complex
- IKZF2 degradation (Western blot) (IKZF2): efficiently degraded IKZF2
- CK1α degradation (Western blot) (CK1α): efficiently degraded CK1α
- concentrations depleting CK1α (as low as) (CK1α; MOLM-13, 24 h, Western blot): 1 to 10 nM
- activity against IKZF1 (Western blot) (IKZF1): limited activity
- activity against IKZF3 (Western blot) (IKZF3): limited activity
- activity against IKZF4 (Western blot) (IKZF4): limited activity
- endogenous GSPT1 degradation (Western blot) (GSPT1): limited degradation at nanomolar concentrations
- CK1α rank in global proteomics (MOLM-13 cells [7]): most significantly downregulated protein
- apoptosis induction and myeloid differentiation (MOLM-13 cells [8]): significant dose-dependent apoptosis induction and myeloid differentiation
- apoptosis and myeloid differentiation (MLL-AF9 Crbn^I391V cells [9]): resulted in apoptosis and myeloid differentiation at nanomolar concentrations
- reduction of colonies [10]: half
- LSK derived colonies [11]: not affected
- colony formation [12]: reduced colony formation
- sensitivity to DEG-35 on co-treatment with cytarabine [13]: more sensitive
- sensitivity to DEG-35 on co-treatment with midostaurin [13]: more sensitive
- half-life (Pharmacokinetics in mice; male, CD1, mouse): 2.5 h
- degradation of CK1α and IKZF2 in leukemic cells from bone marrow and spleen (MLL-AF9 Crbn^I391V cells [14]; single dose 50 mg/kg, 24 h and 72 h): efficient degradation of CK1α and IKZF2
- body weight (MLL-AF9 Crbn^I391V cells [15]; 50 mg/kg): without overt weight loss
- leukemia progression (MLL-AF9 Crbn^I391V cells [15]; 50 mg/kg, vs DMSO): delayed leukemia progression
- body weight (MOLM-13 cells [16]; 50 mg/kg): without overt weight loss
- disease burden (spleen and liver weights) (MOLM-13 cells [16]; 50 mg/kg): decreased spleen and liver weights
- survival (MOLM-13 cells [16]; 50 mg/kg): significantly prolonged survival
- survival (AML PDX#2; AML PDX#2, DEG-35 vs DMSO): significant prolonged survival

Compound: COc1cccc2c1OCC(C(=O)Nc1ccc3c(c1)CN(C1CCC(=O)NC1=O)C3=O)=C2 (stereo not shown) [DEG-77, N-(2-(2,6-dioxopiperidin-3-yl)-1-oxoisoindolin-5-yl)-8-methoxy-2H-chromene-3-carboxamide]
- pIC50 (MOLM-13 cells [1]; [19]): 8.40
- IKZF2 degradation (Western blot) (IKZF2): maintained comparable activity
- CK1α degradation (Western blot) (CK1α): maintained comparable activity
- half-life (Pharmacokinetics in mice; female, Crbn^I391V, mouse, 223 mg/kg): 16.9 h
- increase in solubility in DMSO compared to DEG-35 (Solubility in DMSO): 10 fold
- degradation of IKZF2, CK1α, GSPT1 in bone marrow and splenic leukemic cells (MLL-AF9 Crbn^I391V cells [14]; one injection 223 mg/kg, 24, 48 and 72 h): degradation of IKZF2 and CK1α but not GSPT1
- body weight (MLL-AF9 Crbn^I391V cells [15]; 223 mg/kg weekly): without loss of total body weight
- survival (MLL-AF9 Crbn^I391V cells [15]; 223 mg/kg weekly, vehicle 35 days): 66 days
- leukemia progression in secondary transplant (MLL-AF9 Crbn^I391V cells [15]; cells from mice treated in the primary transplant): pronounced delay in leukemia progression
- survival (MOLM-13 cells [16]; 223 mg/kg weekly): increased survival
- survival (AML PDX#2; 223 mg/kg weekly from 4 weeks post-transplant): significant extension of survival
- engraftment of PDX cells in the bone marrow (AML PDX#2; after a single injection, >85% prior to treatment): around 40%
- WBC counts [17]: modest reduction of WBC counts
- platelets and RBC counts [17]: remained unchanged
- stem cell compartment frequency [17]: reduced HSC and MPP1 frequency
- survival (MLL-AF9 Crbn^I391V cells [18]): significant increase in survival

Compound: COc1ccc2cc(C(=O)Nc3ccc4c(c3)CN(C3CCC(=O)N(C)C3=O)C4=O)ccc2c1 (stereo not shown) [Me-DEG-35, 6-methoxy-N-(2-(1-methyl-2,6-dioxopiperidin-3-yl)-1-oxoisoindolin-5-yl)-2-naphthamide]
- IKZF2 degradation (Western blot) (IKZF2): rescued IKZF2 and CK1α degradation
- CK1α degradation (Western blot) (CK1α): rescued IKZF2 and CK1α degradation
